Assay outcomes as filed in PubChem BioAssay.
S1P1 ag pot: agonists and agonism potentiators of human S1P1 receptor; S1P1 CRE-bla cells, forskolin, beta-lactamase FRET, potentiator mode; S1P1 agonist co-added at EC20, 2 nM; 100% = saturating reference agonist, 0% = basal; P21453; 56,000 compounds, 0.57% hits; activation, % at 9.5 µM;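 active means activation above a cutoff set at the mean activation of all tested compounds plus 3 SD, cut at about 54% in these data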;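 further: forskolin at 4 µM as EC80 and the EC20 agonist is SEW2871; 100% = SEW2871 at its EC100 plus forskolin at EC80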
S1P3 agonist: activates the human S1P3 receptor; Q99500; S1P3 NFAT-BLA reporter cells, agonism, FRET ratio; relative to 1 µM S1P, basal subtracted; activation, % at 4.5 µM; 60,000 compounds, 0.1% hits; AID 373;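 active means activation above the screen-wide mean plus 3 SD, cut at about 4.5% in these data, passing the limit was not always enough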
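Measure – % activation relative to 1 µM S1P (100%), per plate · System – stable CHO line with human S1P3, Gα16, NFAT-BLA reporter · Timing – cells plated overnight, compound 4 h 37 °C, substrate 2 h RT · Technique – fluorescent BLA substrate, ex 405 nm, em 460/535 nm ratio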
5HT1a antag: antagonists of human 5-HT1a serotonin receptor; AID 612; inhibition, % at 10 µM; 62,000 compounds, 0.68% hits; CHO 5-HT1a Ga15 NFAT-bla reporter, antagonist mode;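 active means inhibition above the mean of all tested compounds plus 3 SD, cut at about 43% in these data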;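 further: receptor stimulated by 5-CT agonist at 100 nM near EC80; beta-lactamase reporter measured by ratiometric fluorescence of a cleavable substrate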
5HT1a ag: activates the human 5-HT1a serotonin receptor. P08908. CHO 5-HT1a Ga15 NFAT-bla reporter, FRET ratio; 0% basal, 100% maximal reference agonist. activation, % at 10 µM. 65,000 compounds, 0.56% hits;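 active means activation above the screen-wide mean activation plus 3 SD, cut at about 19% in these data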;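 further: 0% = DMSO wells and 100% = 5-CT at EC100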
5HT1E ag: 5-HT1E (human) receptor agonism. P28566. CHO 5-HT1E Ga15 NFAT-bla reporter, FRET; 0% DMSO wells, 100% control agonist wells. activation, % at 6 µM. 65,000 compounds, 0.69% hits. AID 574;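 active means activation above a set limit, the screen-wide mean activation plus 3 SD, cut at about 8.5% in these data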;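 further: 100% = positive control agonist at 1 µM giving full maximal response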
Target sequence (P28566 whole entry, looked up): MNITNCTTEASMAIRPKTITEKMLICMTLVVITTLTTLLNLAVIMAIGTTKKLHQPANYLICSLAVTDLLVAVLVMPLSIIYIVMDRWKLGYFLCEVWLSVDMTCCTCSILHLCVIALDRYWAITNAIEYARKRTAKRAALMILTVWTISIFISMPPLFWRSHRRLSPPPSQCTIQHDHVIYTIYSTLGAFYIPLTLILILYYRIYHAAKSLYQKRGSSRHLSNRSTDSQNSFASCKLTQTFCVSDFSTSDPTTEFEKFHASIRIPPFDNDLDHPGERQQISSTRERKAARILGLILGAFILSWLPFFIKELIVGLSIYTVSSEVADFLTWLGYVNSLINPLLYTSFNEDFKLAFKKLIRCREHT
HTR1E antagonist: blocks the human 5-HT1E serotonin receptor. 65,000 compounds, 0.99% hits. AID 571. P28566. CHO 5-HT1E Ga15 NFAT-bla reporter, FRET, antagonist. inhibition, % at 6 µM;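 active means inhibition above a set limit, the mean inhibition across every tested compound plus 3 SD, cut at about 29% in these data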;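 further: signal is the 460 over 535 nm emission ratio of beta-lactamase substrate; 0% = agonist plus DMSO wells and 100% = wells without agonist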
* marks the source's active call; other numbers are inactive results. Hits are enriched below; roughly 3% of the tested compounds scored in any of these assays.

For O=c1nc2scc(-c3ccccc3)n2c2ccccc12 the results were 5HT1a antag 2, 5HT1a ag 0, 5HT1E ag 1 and HTR1E antagonist 17.
For O=c1nc(-c2ccccc2)c2ccccc2[nH]1 the results were S1P1 ag pot -6, S1P3 agonist -1, 5HT1a antag -2, 5HT1a ag -1, 5HT1E ag 0 and HTR1E antagonist -7.
For COCCSc1ccccc1C(=O)N1CCN(Cc2ccc3c(c2)OCO3)CC1 the results were S1P1 ag pot -10, S1P3 agonist 0, 5HT1a antag -3, 5HT1a ag -2, 5HT1E ag 1 and HTR1E antagonist -3.
Screening CC1=C(C(=O)OCc2ccc3c(c2)OCO3)C(c2ccc(F)cc2)NC(=O)N1 (configuration not stated) returned S1P1 ag pot 94*, S1P3 agonist -1, 5HT1a antag 22, 5HT1a ag -3, 5HT1E ag -2 and HTR1E antagonist 29*.
CC(=O)N1CCN(c2ccccc2NC(=O)COc2ccc(Cl)cc2Cl)CC1 was read as S1P1 ag pot 30, S1P3 agonist -1, 5HT1a antag 29, 5HT1a ag 2, 5HT1E ag 0 and HTR1E antagonist 15.
Screening CCOC(=O)N1CCC(NC(=O)c2ccc(CS(=O)(=O)c3ccccc3C)o2)CC1 returned S1P1 ag pot -10, S1P3 agonist 1, 5HT1a antag 5, 5HT1a ag 39*, 5HT1E ag 2 and HTR1E antagonist -6.
Screening CCNC(=O)CN(Cc1ccccc1)S(=O)(=O)c1ccccc1 returned S1P1 ag pot 1, S1P3 agonist -2, 5HT1a antag 11, 5HT1a ag 0, 5HT1E ag -1 and HTR1E antagonist -10.
Cc1ccc(Cl)cc1N1CCN(S(=O)(=O)c2ccc3c(c2)oc(=O)n3C)CC1 was read as S1P1 ag pot -2, S1P3 agonist -1, 5HT1a antag 6, 5HT1a ag 0, 5HT1E ag 0 and HTR1E antagonist 20.
`O=C(NCc1ccccc1)N1CCN(c2ccc(Cl)c(Cl)c2)CC1` gave S1P1 ag pot 100*, S1P3 agonist -1, 5HT1a antag 19, 5HT1a ag 0, 5HT1E ag 1 and HTR1E antagonist 19.
For COc1ccc(-c2nnc(NC(=O)c3ccc(S(=O)(=O)N4CCCc5ccccc54)cc3)o2)cc1 the results were S1P1 ag pot 10, S1P3 agonist 0, 5HT1a antag 62*, 5HT1a ag -1, 5HT1E ag 0 and HTR1E antagonist -2.
Screening O=C(Nc1ccc(-c2nc3ncccc3o2)cc1)c1ccc(Br)o1 returned S1P3 agonist 0, 5HT1a antag 9, 5HT1a ag -2, 5HT1E ag 1 and HTR1E antagonist 62*.
`O=C(CSc1nc2ccccc2o1)Nc1nc2ccccc2s1` gave S1P1 ag pot -9, S1P3 agonist 1, 5HT1a antag -5, 5HT1a ag -1, 5HT1E ag -1 and HTR1E antagonist 1.
For CN1CCN(/C(=N\O)c2nonc2N)CC1 the results were S1P1 ag pot -14, S1P3 agonist -1, 5HT1a antag 2, 5HT1a ag -4, 5HT1E ag 55* and HTR1E antagonist -6.
`N/C(=N\c1nc2c(c(=O)[nH]1)CCCC2)Nc1ccccc1` gave S1P1 ag pot 65*, S1P3 agonist 0, 5HT1a antag -5, 5HT1a ag -4, 5HT1E ag 1 and HTR1E antagonist 2.
Screening c1ccc(CNc2ncnc3nc[nH]c23)nc1 returned S1P1 ag pot 0, S1P3 agonist -1, 5HT1a antag -2, 5HT1a ag -3, 5HT1E ag 0 and HTR1E antagonist 5.
`O=C(O)CCC(=O)N1CCN(c2cccc(Cl)c2)CC1` gave S1P1 ag pot 10, S1P3 agonist 0, 5HT1a antag 13, 5HT1a ag 0, 5HT1E ag 21* and HTR1E antagonist 4.
`Clc1ccc2[nH]c3c(NCC4CCCO4)ncnc3c2c1` (configuration not stated) gave S1P1 ag pot 35, S1P3 agonist 0, 5HT1a antag 11, 5HT1a ag 4, 5HT1E ag 0 and HTR1E antagonist 32*.
Screening COc1cccc(CNCC(=O)N2C(C)CCCC2C)c1 (configuration not stated) returned S1P1 ag pot 4, S1P3 agonist 0, 5HT1a antag -4, 5HT1a ag 1, 5HT1E ag -1 and HTR1E antagonist 1.
Screening COc1ccc(-c2nc(-c3ccc(Br)o3)no2)cc1OC returned S1P1 ag pot 82*, S1P3 agonist 0, 5HT1a antag 18, 5HT1a ag 1, 5HT1E ag -1 and HTR1E antagonist 26.
COc1cccc(C2=NOC(C(=O)Nc3cccc(C(C)=O)c3)C2)c1OC (configuration not stated) was read as S1P1 ag pot -8, S1P3 agonist 1, 5HT1a antag -4, 5HT1a ag 0, 5HT1E ag 0 and HTR1E antagonist -9.
Screening Cc1cc(NC(=O)CSc2ccc(-c3nc4cc(C)c(C)cc4[nH]3)cn2)no1 returned 5HT1a antag 22, 5HT1a ag 1, 5HT1E ag 1 and HTR1E antagonist 31*.
Screening N#Cc1nc(COc2ccc(F)cc2)oc1N1CCCC1 returned 5HT1a antag -4, 5HT1a ag 3, 5HT1E ag 2 and HTR1E antagonist 1.
Screening CCCC(=O)Nc1ccc(-c2nc3cc(C)c(C)cc3o2)cc1 returned S1P1 ag pot 82*, S1P3 agonist -1, 5HT1a antag -12, 5HT1a ag -3, 5HT1E ag 1 and HTR1E antagonist -4.
`FC(F)C(F)(F)C(F)(F)C(F)(F)c1cc(-c2ccccc2)n[nH]1` gave S1P1 ag pot -10, S1P3 agonist 0, 5HT1a antag 7, 5HT1a ag -3, 5HT1E ag 1 and HTR1E antagonist 3.
`O=C(NCCN1CCCCCC1)c1ccc(N2CCCC2=O)cc1` gave S1P1 ag pot -14, S1P3 agonist 1, 5HT1a antag -4, 5HT1a ag -5, 5HT1E ag 0 and HTR1E antagonist -3.
`COc1ccccc1N1CCN(c2cc(N3CCCC3)nc(C)n2)CC1` gave S1P1 ag pot -10, S1P3 agonist 0, 5HT1a antag 7, 5HT1a ag 0, 5HT1E ag 0 and HTR1E antagonist 2.
